In ChEMBL document CHEMBL1122485, “Antibacterially active substituted anilides of carboxylic and sulfonic acids” (1983):
Values after ≈ are worked out from the molar mass of the structure shown.

How the values were obtained:
[1] = system: Staphylococcus aureus; experiment: Bactericidal activity against Staphylococcus aureus ATCC 6538 at 10 ppm concentration; - = Negative; format: functional, organism-based
How it was run: (§1)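 S. aureus was inoculated at 10⁷/mL into 10 mL nutrient broth with 10 ppm compound. Those tubes were centrifuged (10000g, 10 min), resuspended in sterile diluent and streaked onto nutrient agar. Colonies after 48 h at 30 °C meant bacteriostatic; none meant bactericidal.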

[2] = system: Staphylococcus aureus; experiment: Bacteriostatic activity against Staphylococcus aureus ATCC 6538 at 10 ppm concentration; + =Positive; format: functional, organism-based; how it was run: as §1
[3] = system: Staphylococcus aureus; experiment: Activity at 10 ppm against Staphylococcus aureus ATCC 6538; x=Effective; format: functional, organism-based
[4] = system: Lactiplantibacillus plantarum; experiment: Activity at 10 ppm against Lactobacillus plantarum; x=Effective; format: functional, organism-based
How it was run: (§2)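 Gram-positive panel on nutrient agar containing compound at 10, 1.0 and 0.1 ppm, duplicate plates. Six 15-µL drops per species, each holding 10⁷ vegetative cells (10⁶ for L. plantarum). Hexachlorophene and no-compound plates were run alongside. Plates were incubated 5 days at 30 °C and scored for growth. MIC was taken as the lowest level with no colonies on either plate.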

[5] = system: Staphylococcus aureus; experiment: Minimum inhibitory concentration against staphylococcus aureus ATCC 6538; format: functional
How it was run: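 Agar dilution: 1% stocks in 95% ethanol or water, serially diluted into nutrient agar (pH 6.8) to 1000, 100, 10 and 1 ppm. Plates were dried 30 min at 37 °C and spotted with ten drops of 24-h nutrient broth culture. Incubation was 48 h at 37 °C, in duplicate, with hexachlorophene as standard. MIC was the lowest level with no growth of any inoculum on either dish.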

[6] = system: Bacillus cereus; experiment: Activity at 10 ppm against Bacillus cereus NRRL 3711; x=Effective; format: functional, organism-based; how it was run: as §2
[7] = system: Enterococcus faecalis; experiment: Activity at 10 ppm against Streptococcus faecalis; x=Effective; format: functional, organism-based; how it was run: as §2

MIC [5] [µg/mL] | Structure (SMILES) | further results
10 (≈ 28.2 µM) | CCCc1ccc(S(=O)(=O)Nc2ccc(Cl)c([N+](=O)[O-])c2)cc1 | –
10 (≈ 28.5 µM) | CCCCc1ccc(S(=O)(=O)Nc2cc([N+](=O)[O-])ccc2O)cc1 | Activity [1]: Negative; Activity [2]: Negative; Activity [6]: Concentration effective; Activity [3]: Concentration effective; Activity [4]: Concentration effective
10 (≈ 31.6 µM) | Cc1ccc(S(=O)(=O)Nc2ccc(Cl)c(Cl)c2)cc1 | –
> 1000 | CCCCCCc1ccc(C(=O)Nc2ccc(Cl)c(Cl)c2)cc1 | –
1000 (≈ 3010 µM) | COC(=O)CCCCCCC(=O)Nc1ccc(Cl)c(Cl)c1 | –
1 (≈ 3.4 µM) | O=C(CCc1ccccc1)Nc1ccc(Cl)c(Cl)c1 | –
1 (≈ 3.22 µM) | C=C(CCCCCC)C(=O)Nc1ccc(Cl)c([N+](=O)[O-])c1 | –
> 1000 | COC(=O)CCCCCCCCC(=O)Nc1ccc(Cl)c([N+](=O)[O-])c1 | –
100 (≈ 290 µM) | CCCCCCCCCCCC(=O)Nc1ccc(Cl)c(Cl)c1 | –
> 1000 | CCCCCCCCCCCC(=O)Nc1ccc(Cl)c([N+](=O)[O-])c1 | –
10 (≈ 29 µM) | CC(C)c1ccc(S(=O)(=O)Nc2ccc(Cl)c(Cl)c2)cc1 | –
1000 (≈ 3570 µM) | Cc1ccc(C(=O)Nc2ccc(Cl)c(Cl)c2)cc1 | –
1000 (≈ 3450 µM) | O=C(O)CCCCC(=O)Nc1ccc(Cl)c(Cl)c1 | –
1 (≈ 2.89 µM) | COC(=O)CCCCCCCC(=O)Nc1ccc(Cl)c(Cl)c1 | –
1000 (≈ 3290 µM) | COC(=O)CCCCC(=O)Nc1ccc(Cl)c(Cl)c1 | –
1 (≈ 3.07 µM) | CCCc1ccc(S(=O)(=O)Nc2cc(Cl)ccc2O)cc1 | Activity [7]: Concentration effective; Activity [1]: Negative; Activity [2]: Negative; Activity [6]: Concentration effective; Activity [3]: Concentration effective; Activity [4]: Concentration effective
1 (≈ 3.05 µM) | C=C(CCCCCCCC)C(=O)Nc1ccc(Cl)c(Cl)c1 | –
100 (≈ 373 µM) | C=C(CCCCC)C(=O)Nc1cc(Cl)ccc1O | –
1 (≈ 2.95 µM) | C=C(CCCCCCCC)C(=O)Nc1ccc(Cl)c([N+](=O)[O-])c1 | –
1 (≈ 2.97 µM) | CCCc1ccc(S(=O)(=O)Nc2cc([N+](=O)[O-])ccc2O)cc1 | –
1 (≈ 2.69 µM) | O=S(=O)(Nc1ccc(Cl)c(Cl)c1)c1ccc(Cl)c(Cl)c1 | Activity [7]: Concentration effective; Activity [1]: Negative; Activity [2]: Negative; Activity [6]: Concentration effective; Activity [3]: Concentration effective; Activity [4]: Concentration effective
10 (≈ 27.9 µM) | CCCCc1ccc(S(=O)(=O)Nc2ccc(Cl)c(Cl)c2)cc1 | –
1000 (≈ 3100 µM) | CCCCc1ccc(C(=O)Nc2ccc(Cl)c(Cl)c2)cc1 | –
100 (≈ 292 µM) | O=C(O)CCCCCCCC(=O)Nc1ccc(Cl)c([N+](=O)[O-])c1 | –
1 (≈ 3.55 µM) | C=C(CCCCCC)C(=O)Nc1cc(Cl)ccc1O | –
10 (≈ 37.1 µM) | CCCCCCCC(=O)Nc1cc(Cl)ccc1O | –

Continued, molecule first:

Structure (SMILES) | MIC [5] [µg/mL] | further results
CCCCCCC(=O)Nc1cc(Cl)cc(Cl)c1 | 1 (≈ 3.65 µM) | Activity [1]: Negative; Activity [2]: Negative; Activity [3]: Concentration effective; Activity [4]: Concentration effective
CCCCCCCCCC(=O)Nc1ccc(Cl)c([N+](=O)[O-])c1 | 10 (≈ 30.6 µM) | –
O=C(O)CCCCCCCCC(=O)Nc1ccc(Cl)c(Cl)c1 | > 1000 | –
C=C(CCCCCC)C(=O)Nc1ccc(Cl)c(Cl)c1 | 1 (≈ 3.33 µM) | –
CCCCCC(=O)Nc1cc(Cl)ccc1O | 10 (≈ 41.4 µM) | –
CCCCCCC(=O)Nc1cc([N+](=O)[O-])ccc1O | 10 (≈ 37.6 µM) | –
CCCc1ccc(C(=O)Nc2cc(Cl)ccc2O)cc1 | > 1000 | –
C=C(CCCCCCC)C(=O)Nc1cc(Cl)ccc1O | 1 (≈ 3.38 µM) | –
CCCCCCCCC(=O)Nc1cc(Cl)cc(Cl)c1 | 1 (≈ 3.31 µM) | –
CCCCCCCCCCCC(=O)Nc1cc([N+](=O)[O-])ccc1O | 1000 (≈ 2970 µM) | –
CCCCCCC(=O)Nc1ccc(Cl)c([N+](=O)[O-])c1 | 10 (≈ 35.1 µM) | –
COC(=O)CCCCCCC(=O)Nc1ccc(Cl)c([N+](=O)[O-])c1 | 1000 (≈ 2920 µM) | –
CCCc1ccc(C(=O)Nc2cc([N+](=O)[O-])ccc2O)cc1 | 10 (≈ 33.3 µM) | –
CCCCCCCCCC(=O)Nc1cc(Cl)ccc1O | 1 (≈ 3.36 µM) | –
CCCCCC(=O)Nc1ccc(Cl)c([N+](=O)[O-])c1 | 10 (≈ 36.9 µM) | –
O=C(O)CCCCCCC(=O)Nc1ccc(Cl)c(Cl)c1 | 100 (≈ 314 µM) | –
COC(=O)CCC(=O)Nc1ccc(Cl)c(Cl)c1 | 1000 (≈ 3620 µM) | –
CCCCCC(=O)Nc1cc([N+](=O)[O-])ccc1O | 10 (≈ 39.6 µM) | –
CCC(C(=O)Nc1cc(Cl)ccc1O)c1ccccc1 (stereo unspecified) | 10 (≈ 34.5 µM) | –
C=C(CCCCC)C(=O)Nc1ccc(Cl)c(Cl)c1 | 10 (≈ 34.9 µM) | –
CCCc1ccc(C(=O)Nc2ccc(Cl)c(Cl)c2)cc1 | > 1000 | –
O=C(CCc1ccccc1)Nc1cc(Cl)ccc1O | 100 (≈ 363 µM) | –
CCCCCCCCCCCC(=O)Nc1cc(Cl)ccc1O | 1 (≈ 3.07 µM) | –
CCCCCCC(=O)Nc1cc(Cl)ccc1O | 10 (≈ 39.1 µM) | –
C=C(CCCCCC)C(=O)Nc1cc(Cl)cc(Cl)c1 | 1 (≈ 3.33 µM) | Activity [1]: Negative; Activity [2]: Negative; Activity [3]: Concentration effective; Activity [4]: Concentration effective
